Experimental data taken from paper PMC4455945 (Journal of the American Chemical Society, 2015).
One block for each compound: values may come before it. Peptide text beside a SMILES is read from it. * marks the point of attachment. Cbz = O=C(OCc1ccccc1)*

What was measured:
[1] = test system: HEK293-T cells; experiment: Anti-Ub Western blot of poly-ubiquitin conjugates in HEK293-T cells; type: cell-based; details: relative to vehicle-treated cells
[2] = test system: HEK-293T cells; experiment: Cell viability of HEK-293T cells; type: cell-based; details: concentration of 100 μM
Outline: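 HEK-293T cells were tested alongside multiple myeloma lines after exposure to test peptoids. Viability was read as fluorescence (RFU).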

[3] = molecular target: T1, Rpn13 (Homo sapiens, UniProt Q16186); details: assay not described; cited from earlier work
T1 sequence (Q16186 whole entry): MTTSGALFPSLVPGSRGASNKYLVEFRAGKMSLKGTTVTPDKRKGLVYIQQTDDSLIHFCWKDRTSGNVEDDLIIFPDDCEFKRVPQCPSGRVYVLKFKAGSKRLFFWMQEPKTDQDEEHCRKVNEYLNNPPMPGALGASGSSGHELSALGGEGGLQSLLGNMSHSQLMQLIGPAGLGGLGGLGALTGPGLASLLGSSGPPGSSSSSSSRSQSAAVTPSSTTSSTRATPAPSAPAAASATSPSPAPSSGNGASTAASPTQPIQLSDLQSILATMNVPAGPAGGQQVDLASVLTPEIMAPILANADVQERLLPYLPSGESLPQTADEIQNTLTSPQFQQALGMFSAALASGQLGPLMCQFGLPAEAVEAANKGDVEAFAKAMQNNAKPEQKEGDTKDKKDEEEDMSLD

[4] = molecular target: T1, Rpn13; experiment: FP competition against fluorescently labeled 11 bound to Rpn13; type: binding; details: increasing amounts of competitor
Outline: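 Rpn13 pre-incubated with fluorescein-labelled test peptoid to form the complex, then challenged with increasing amounts of unlabelled competitor: either a covalent Rpn13 inhibitor reported to react at Cys88, or the unlabelled form of the same peptoid. Read-out is the change in fluorescence polarization.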

[5] = molecular target: Purified 26S proteasome (Homo sapiens, UniProt P20618+P28074); experiment: Cleavage of Suc-LLVY-AMC by purified 26S proteasome; type: biochemical

Compound: CC(C)C[C@@H](C=O)NC(=O)[C@H](CC(C)C)NC(=O)[C@H](CC(C)C)NC(=O)OCc1ccccc1 [MG-132] (Cbz-Leu-Leu-Leu-aldehyde)
accumulation of ubiquitylated proteins [1]: accumulation of ubiquitylated proteins does occur | cell death of HEK-293T cells at 100 μM [2]: no significant cell death

Compound: Cl.N[C@@H](Cc1ccccc1)C(=O)N1C/C(=C/c2ccc(Cl)c(Cl)c2)C(=O)/C(=C\c2ccc(Cl)c(Cl)c2)C1 [RA-190]
IC50 [3]: 100 nM | competition of the fluorescently labeled 11-Rpn13 complex (FP signal) [4]: insensitive

effect on hydrolysis of the fluorogenic peptide (fluorescence) [5]: dose-sensitive decrease of fluorescence
Compound: CC(C)C[C@H](NC(=O)[C@H](Cc1ccccc1)NC(=O)c1cnccn1)B(O)O [Bortezomib]
